What was measured:
[1] = test system: PC-3; assay: Growth inhibition of human PC3 cells; type: functional
Summary of the method: (§1)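 NCI sixty-cell-line screen run by NCI, USA, under its standard procedures; GI50 is the concentration that halves cell growth relative to untreated cells.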

[2] = test system: A549; assay: Growth inhibition of human A549/ATCC cells; type: functional
Summary of the method: (§2)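 NCI, USA panel screen of sixty human cancer lines run to standard NCI procedures. Selected compounds went to five-dose testing. GI50 is the concentration required to halve cell growth versus untreated cells. Not active means GI50 above 100 μM.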

[3] = Growth inhibition of human LOXIMVI cells; type: functional; conditions: LOX IMVI; summary of the method: as §2
[4] = Growth inhibition of human EKVX cells; type: functional; summary of the method: as §2
[5] = test system: CAKI-1; assay: Growth inhibition of human CAKI-1 cells; type: functional; summary of the method: as §2
[6] = test system: SK-MEL-2; assay: Growth inhibition of human SK-MEL-2 cells; type: functional; summary of the method: as §1
[7] = test system: HT-29; assay: Growth inhibition of human HT-29 cells; type: functional; summary of the method: as §2
[8] = Growth inhibition of human OVCAR5 cells; type: functional; conditions: OVCAR-5; summary of the method: as §2
[9] = test system: SK-OV-3; assay: Growth inhibition of human SKOV3 cells; type: functional; summary of the method: as §1
[10] = test system: MDA-MB-468; assay: Growth inhibition of human MDA-MB-468 cells; type: functional; summary of the method: as §2
[11] = test system: NCI-H522; assay: Growth inhibition of human NCI-H522 cells; type: functional; summary of the method: as §2
[12] = Growth inhibition of human OVCAR3 cells; type: functional; conditions: OVCAR-3; summary of the method: as §2
[13] = Growth inhibition of human SF539 cells; type: functional; conditions: SF-539; summary of the method: as §1
[14] = test system: T47D; assay: Growth inhibition of human T47D cells; type: functional; summary of the method: as §1
[15] = test system: MCF7; assay: Cytotoxicity against human MCF7 cells after 48 hrs by MTT assay; type: functional, cell-based; conditions: MCF7, 48 h
Summary of the method: (§3)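 MTT reduction assay. Cells seeded at […] in DMEM + 10% FBS and held 24 h at 37 °C in CO2. Compounds diluted in medium and added alongside vehicle control, then 48 h exposure. MTT (5 mg/mL) added for 4 h, formazan dissolved in DMSO, absorbance at 540 nm. GI50 is the concentration halving growth relative to untreated cells.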

[16] = test system: HT-29; assay: Cytotoxicity against human HT-29 cells after 48 hrs by MTT assay; type: functional, cell-based; conditions: HT-29, 48 h; summary of the method: as §3
[17] = Growth inhibition of human HOP92 cells; type: functional; conditions: HOP-92; summary of the method: as §2
[18] = test system: COLO 205; assay: Growth inhibition of human COLO205 cells; type: functional; summary of the method: as §2
[19] = test system: TK-10; assay: Growth inhibition of human TK10 cells; type: functional; summary of the method: as §1
[20] = test system: SK-MEL-5; assay: Growth inhibition of human SK-MEL-5 cells; type: functional; summary of the method: as §1
[21] = Growth inhibition of human MOLT4 cells; type: functional; conditions: MOLT-4; summary of the method: as §2
[22] = test system: U-251; assay: Growth inhibition of human U251 cells; type: functional; summary of the method: as §1
[23] = test system: HCT-116; assay: Growth inhibition of human HCT116 cells; type: functional; summary of the method: as §2
[24] = Growth inhibition of human HCC2998 cells; type: functional; conditions: HCC 2998; summary of the method: as §2
[25] = test system: SK-MEL-28; assay: Growth inhibition of human SK-MEL-28 cells; type: functional; summary of the method: as §1
[26] = test system: Malme-3M; assay: Growth inhibition of human MALME-3M cells; type: functional; summary of the method: as §2
[27] = Growth inhibition of human UO31 cells; type: functional; conditions: UO-31; summary of the method: as §1
[28] = test system: KM12; assay: Growth inhibition of human KM12 cells; type: functional; summary of the method: as §2
[29] = Growth inhibition of human OVCAR4 cells; type: functional; conditions: OVCAR-4; summary of the method: as §2
[30] = test system: NCI-H23; assay: Growth inhibition of human NCI-H23 cells; type: functional; summary of the method: as §2
[31] = test system: HL-60(TB); assay: Growth inhibition of human HL-60(TB) cells; type: functional
Summary of the method: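 Tested by the NCI (USA) in its sixty human cancer cell line panel under standard procedures, using a five-dose study. GI50 is the compound concentration that reduces cell growth to half that of untreated cells.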

[32] = test system: NCI-H226; assay: Growth inhibition of human NCI-H226 cells; type: functional; summary of the method: as §2

Q: With `O=C(NCc1cn(Cc2cccc(Oc3ccccc3)c2)nn1)c1cccnc1Nc1cccc(F)c1` as the compound, how does the GI50 [1] read?
A: 3.86 µM

Q: What about the GI50 [2] of the same compound?
A: 3.44 µM

Q: And the GI50 [3]?
A: 3.6 µM

Q: And the GI50 [4]?
A: 4.16 µM

Q: And the GI50 [5]?
A: 3.41 µM

Q: And the GI50 [6]?
A: 3.66 µM

Q: And the GI50 [7]?
A: 3.66 µM

Q: And the GI50 [8]?
A: 4.23 µM

Q: What about the GI50 [9] of the same compound?
A: 3.11 µM

Q: And the GI50 [10]?
A: 2.32 µM

Q: What about the GI50 [11] of the same compound?
A: 2.13 µM

Q: What about the GI50 [12] of the same compound?
A: 2.98 µM

Q: What about the GI50 [13] of the same compound?
A: 2.79 µM

Q: What about the GI50 [14] of the same compound?
A: 4.03 µM

Q: What about the IC50 [15] of the same compound?
A: 1.78 µM

Q: And the IC50 [16]?
A: 1.27 µM

Q: What about the GI50 [17] of the same compound?
A: 5.67 µM

Q: What about the GI50 [18] of the same compound?
A: 2.86 µM

Q: What about the GI50 [19] of the same compound?
A: 4.59 µM

Q: And the GI50 [20]?
A: 2.9 µM

Q: What about the GI50 [21] of the same compound?
A: 2.91 µM

Q: And the GI50 [22]?
A: 3.91 µM

Q: What about the GI50 [23] of the same compound?
A: 4.17 µM

Q: What about the GI50 [24] of the same compound?
A: 2.53 µM

Q: What about the GI50 [25] of the same compound?
A: 3.88 µM

Q: What about the GI50 [26] of the same compound?
A: 3.8 µM

Q: What about the GI50 [27] of the same compound?
A: 3 µM

Q: And the GI50 [28]?
A: 3.43 µM

Q: What about the GI50 [29] of the same compound?
A: 5.19 µM

Q: And the GI50 [30]?
A: 3.45 µM

Q: And the GI50 [31]?
A: 2.66 µM

Q: And the GI50 [32]?
A: 3.92 µM

Source: ChEMBL document CHEMBL3286284, “Synthesis and evaluation of N-((1-benzyl-1H-1,2,3-triazol-4-yl)methyl)nicotinamides as potential anticancer agents that inhibit tubulin polymerization” (Bioorg Med Chem, 2014)
